Compound activity deposited in PubChem by Johns Hopkins Ion Channel Center.
Kir21 block: Kir2.1 (mouse) channel inhibition; HEK293-Kir2.1, FluxOR thallium flux fluorescence; stronger effect = lower value; B-score at 10 µM; 310,000 tested, 0.85% active; AID 1672;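 active = fluorescence ratio B-score at or below minus 3 SD of library scores, with starting-brightness B-score within 2 SD, cut at about -4.2 in these data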;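 also: channel flux triggered by added potassium and thallium sulfate stimulus; B-score of peak minus minimum fluorescence over baseline after thallium stimulus; more negative B-score means stronger Kir2.1 block with less thallium influx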
KCNK9 inh: human KCNK9 channel inhibition; HEK293 KCNK9, FluxOR thallium flux fluorescence; stronger effect = lower value; Q9NPC2; B-score at 10 µM; 310,000 tested, 1.2% active;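 active = ratio B-score over 3 SD below the library mean, with starting fluorescence within 5 SD of its mean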;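 also: negative B-score means less thallium flux so channel inhibition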
Target sequence (Q9NPC2 whole entry, looked up): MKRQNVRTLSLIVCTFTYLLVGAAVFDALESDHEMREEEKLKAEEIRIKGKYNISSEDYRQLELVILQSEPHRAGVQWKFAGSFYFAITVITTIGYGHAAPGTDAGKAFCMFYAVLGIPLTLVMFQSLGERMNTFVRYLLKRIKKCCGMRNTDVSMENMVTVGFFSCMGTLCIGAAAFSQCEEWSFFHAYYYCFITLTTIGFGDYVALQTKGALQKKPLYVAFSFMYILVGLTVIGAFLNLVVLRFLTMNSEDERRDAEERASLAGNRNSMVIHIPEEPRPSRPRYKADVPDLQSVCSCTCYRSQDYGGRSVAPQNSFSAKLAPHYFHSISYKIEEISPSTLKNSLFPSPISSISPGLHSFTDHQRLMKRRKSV
KCNQ1 act: potentiators or activators of human KCNQ1 potassium channel; CHO-K1 KCNQ1, thallium flux FluxOR fluorescence; stronger effect = higher value; B-score at 10 µM; P51787; AID 2648; 310,000 tested, 0.35% active;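 active = fluorescence ratio B-score, a plate-corrected score, at least three library SD, with initial intensity B-score within 5 SD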
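Assay system: stable KCNQ1 CHO-K1 line; medium: assay buffer, equal DMSO in all wells; timing: 90 min dye loading and 20 min compound exposure, both at room temperature; technique: kinetic FluxOR thallium fluorescence, 10-s 1-Hz baseline, 110-s post-stimulus read; read-out basis: B score of baseline-normalized fluorescence ratio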
hERG protect: shields human hERG channel from block by proarrhythmic agents | 310,000 tested, 0.51% active | CHO-hERG, FluxOR thallium flux, dofetilide IC70 present | activation (rescue from dofetilide block), less the hit threshold, % at 10 µM;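 active = activation above the mean of controls blocked by dofetilide plus 5 SD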;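 also: thallium influx through hERG after potassium depolarization seen as dye fluorescence rise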
KCNQ1 inh: inhibitors of human KCNQ1 potassium channel. B-score at 10 µM. 310,000 tested, 1.3% active. P51787. CHO-K1 KCNQ1, FluxOR thallium flux fluorescence; stronger effect = higher value;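 active = compounds whose thallium flux B-score, printed positive for inhibition, exceeds three library SD while starting fluorescence stays within three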;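 also: channel opened by potassium depolarization with thallium stimulus after 20 min compound exposure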
KCNK3 inh: human KCNK3 channel inhibition, primary screen; CHO-KCNK3 thallium flux, FluxOR fluorescence; stronger effect = lower value; 340,000 tested, 0.84% active; O14649; B-score at 10 µM;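 active = B-score under library mean minus 4 SD, starting fluorescence ratio at most library mean plus 5 SD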;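 also: more negative B-score means stronger inhibition of thallium flux through KCNK3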
Target sequence (O14649 whole entry, looked up): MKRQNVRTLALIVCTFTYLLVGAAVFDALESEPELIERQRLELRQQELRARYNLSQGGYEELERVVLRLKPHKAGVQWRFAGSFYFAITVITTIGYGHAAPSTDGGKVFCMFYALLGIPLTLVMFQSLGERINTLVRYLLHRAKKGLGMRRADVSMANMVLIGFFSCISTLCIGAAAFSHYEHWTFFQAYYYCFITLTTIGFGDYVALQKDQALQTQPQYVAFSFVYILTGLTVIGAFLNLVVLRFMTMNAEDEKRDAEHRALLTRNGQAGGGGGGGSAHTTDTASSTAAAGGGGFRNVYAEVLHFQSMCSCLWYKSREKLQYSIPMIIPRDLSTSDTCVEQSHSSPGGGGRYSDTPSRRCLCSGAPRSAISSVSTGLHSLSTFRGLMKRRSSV
KCNK9 inh conf: human KCNK9 inhibitor confirmation; shares compounds with KCNK9 inh; HEK293 KCNK9 cells, FluxOR thallium flux fluorescence; inhibition, % at 10 µM; 4,900 tested, 43% active;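 active = thallium signal inhibited by more than 5 SD of the compound-free buffer control wells, on both duplicate plates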
Kir2-1 spec: mouse Kir2.1 off-target activity of KCNK9 modulators; 4,900 tested, 4% active; inhibition, % at 10 µM; Kir2.1 cells, FluxOR thallium flux fluorescence; shares compounds with KCNK9 inh;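 active = thallium signal drop more than 5 SD beyond the mean of the no-compound control wells, seen in both duplicate plates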;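 also: signal is fluorescence rise after thallium addition divided by baseline fluorescence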
KCNK9 uninduced: second check of KCNK9 modulator effects in non-induced HEK293 cells. shares compounds with KCNK9 inh. FluxOR thallium flux. inhibition, % at 10 µM. 4,900 tested, 40% active;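 active = thallium signal drop beyond 5 SD of the untreated control mean, on both duplicate plates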
KCNK3 inh conf: confirmation of human KCNK3 two-pore domain potassium channel inhibitors | CHO-KCNK3 thallium flux, FluxOR fluorescence; 0% buffer, 100% carvedilol maximal block | shares compounds with KCNK3 inh | 2,400 tested, 99% active | AID 651638 | ratio percent of control, % at 10 µM;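 active = ratio percent of control, averaged over triplicates, above buffer control mean plus 5 SD, cut at about 64% in these data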;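 also: ratio is the fluorescence rise from min to max over baseline after thallium stimulus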
KCNK3 noninduced: activity in cells without induced KCNK3 expression | non-induced KCNK3 parental cells, FluxOR thallium flux; stronger effect = lower value | shares compounds with KCNK3 inh | thallium flux ratio (lower = more inhibition) at 10 µM | 2,400 tested, 40% active;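 active = thallium flux ratio, averaged over three wells, more than 5 SD below the buffer control mean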;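 also: host cells are CHO cells without KCNK3 induction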
Each line names hits and unclear results; the compound was inactive in the other large screens (follow-up assays come after a bar, where shown). Compounds with a hit are over-represented: about 3.8% of the library has one in this group of screens.

O=C1CC(N2CCN(S(=O)(=O)c3cccc(C(F)(F)F)c3)CC2)C(=O)N1Cc1ccccc1 (centres undefined)	none | KCNK9 inh conf inactive | Kir2-1 spec inactive | KCNK9 uninduced inactive
Cc1cc(C)c(S(=O)(=O)N2CCCCC2)c(C)c1N(C)S(=O)(=O)c1ccccc1	KCNK3 inh -8.76 | KCNK9 inh conf inactive | Kir2-1 spec inactive | KCNK9 uninduced inactive | KCNK3 inh conf 97.0 | KCNK3 noninduced 0.157
CN(C)/C=C(\C#N)C(=O)N/N=C/c1ccc(Cl)cc1	none
COc1ccc(C)cc1NC(=O)c1cccc(C(=O)Nc2cc(C)ccc2OC)n1	KCNK9 inh -16 | KCNK9 inh conf 61% | Kir2-1 spec inactive | KCNK9 uninduced 32% | KCNK3 inh conf 107 | KCNK3 noninduced inactive
CC(OC(=O)c1ccc(Br)o1)C(=O)NCC1CCCCC1 (centres undefined)	none (no result: Kir21 block, KCNK9 inh, KCNQ1 act, hERG protect, KCNQ1 inh)
COc1cccc(CNC(=O)c2cccc(NC(=O)C3=C(C)OCCS3)c2)c1	KCNK9 inh -8.88 | KCNK9 inh conf 50.0% | Kir2-1 spec inactive | KCNK9 uninduced inactive
CCOC(=O)C1CCCN(C2=C(NS(=O)(=O)c3ccc(Br)cc3)C(=O)c3ccccc3C2=O)C1 (centres undefined)	none
CC(=O)C1CCN(Cc2ccccc2)CC1	none
O=C(Cc1cccc(NC(=O)C2CCN(C(=O)c3ccccc3)CC2)c1)Nc1cccc(C(=O)N2CCCCC2)c1	none (no result: Kir21 block, KCNK9 inh, KCNQ1 act, hERG protect, KCNQ1 inh)
CC(C)(C)c1cc(C(=O)NNc2cccc(Cl)c2)n(Cc2ccccc2)n1	KCNK9 inh -15, KCNQ1 inh 10, KCNK3 inh -12 | KCNK9 inh conf 64% | Kir2-1 spec inactive | KCNK9 uninduced 48% | KCNK3 inh conf 123 | KCNK3 noninduced inactive
COc1ccc2nc(NC(=O)CSCC(=O)Nc3cc(C)on3)sc2c1	none
CSc1nc2ccc(NS(=O)(=O)c3ccc(Br)s3)cc2s1	KCNK9 inh -8.3, KCNQ1 inh 6, KCNK3 inh -11 | KCNK9 inh conf 35% | Kir2-1 spec inactive | KCNK9 uninduced inactive | KCNK3 inh conf 127 | KCNK3 noninduced 0.13
COc1ccc(Cl)cc1NC(=O)CN(C)Cc1cccs1	KCNK9 inh -21, KCNK3 inh -13 | KCNK9 inh conf 74% | Kir2-1 spec inactive | KCNK9 uninduced 50% | KCNK3 inh conf 108 | KCNK3 noninduced inactive
COc1ccccc1C(C)NCC(=O)Nc1c(F)cccc1F (centres undefined)	none
COc1ccc(S(=O)(=O)N2CCCC2c2cccs2)cc1 (centres undefined)	none
CN(C)c1ccc(/C=N\NC(=S)SCN2C(=O)C3CCC(C)(C2=O)C3(C)C)cc1 (centres undefined)	none (no result: Kir21 block, KCNK9 inh, KCNQ1 act, hERG protect, KCNQ1 inh)
COc1cc2c(cc1OC)C(c1cccs1)N(C(=S)NC(C)C)CC2 (centres undefined)	KCNK3 inh -11 | KCNK3 inh conf 94 | KCNK3 noninduced inactive
CCSC1=C(C#N)C(c2ccccc2Cl)C(C(=O)c2cccs2)C(O)(C(F)(F)F)N1 (centres undefined)	none
COc1ccc(S(=O)(=O)N2CCOCC2)cc1NC(=O)c1c(-c2ccccc2)noc1C	none (no result: Kir21 block, KCNK9 inh, KCNQ1 act, hERG protect, KCNQ1 inh)
COc1ccc(OC)c(NC(=O)CSc2ccc3ccccc3c2)c1	KCNK3 inh -11 | KCNK3 inh conf 118 | KCNK3 noninduced inactive
CSc1cccc(NC(=O)c2cccc3cccnc23)c1	KCNK9 inh -9.6, KCNK3 inh -9.7 | KCNK9 inh conf 28% | Kir2-1 spec inactive | KCNK9 uninduced 32% | KCNK3 inh conf 88 | KCNK3 noninduced inactive
CN(N=Nc1cccc([N+](=O)[O-])c1)c1cccc([N+](=O)[O-])c1	KCNK9 inh -11 | KCNK9 inh conf inactive | Kir2-1 spec inactive | KCNK9 uninduced 34% | KCNK3 inh conf 90 | KCNK3 noninduced inactive
O=C(COC(=O)c1cccs1)c1ccc2ccccc2c1	KCNK9 inh -18, KCNK3 inh -13 | KCNK9 inh conf 56% | Kir2-1 spec inactive | KCNK9 uninduced 30% | KCNK3 inh conf 101 | KCNK3 noninduced inactive
CCOC(=O)c1nnc(-c2ccccc2)nc1NCc1ccc(Cl)cc1	KCNK9 inh -10, KCNK3 inh -9.7 | KCNK9 inh conf 38% | Kir2-1 spec inactive | KCNK9 uninduced 43% | KCNK3 inh conf 97 | KCNK3 noninduced 0.14
N#CCSc1nc2c(c(C3CC=CCC3)c1C#N)CCC2 (centres undefined)	KCNK9 inh -8.4 | KCNK9 inh conf 34% | Kir2-1 spec inactive | KCNK9 uninduced 42% | KCNK3 inh conf 107 | KCNK3 noninduced inactive
COCCn1c(=NC(=O)CSC(C)=O)sc2cc(OC)ccc21	KCNK9 inh -16, KCNK3 inh -8.9 | KCNK9 inh conf 60% | Kir2-1 spec inactive | KCNK9 uninduced 26% | KCNK3 inh conf 93 | KCNK3 noninduced inactive
CC(=O)Nc1sc(C)c(C)c1C(=O)OCCOc1ccccc1	KCNK9 inh -13, KCNK3 inh -11 | KCNK9 inh conf 46% | Kir2-1 spec inactive | KCNK9 uninduced 46% | KCNK3 inh conf 125 | KCNK3 noninduced 0.13
CC(C)CN(CC(C)C)C(=O)COn1nnc2ccc(S(=O)(=O)N3CCOCC3)cc21	none (no result: Kir21 block, KCNK9 inh, KCNQ1 act, hERG protect, KCNQ1 inh)
CC(C)c1ccccc1NC(=O)CNCCc1ccc(C(F)(F)F)cc1	none
C=CCNCCOc1ccccc1-c1ccccc1	none
O=C(CCNC(=O)c1ccc(Cl)cc1)Nc1ccc(S(=O)(=O)N2CCCCC2)cc1	none
CCOc1ccc(NC(=O)CSc2nnc(C3CC3)n2C)cc1	none
CCN(C[C@H]1N[C@@](C)(C(=O)OC)[C@H]2C(=O)N(C)C(=O)[C@@H]12)C(=O)C1CCCCC1	none (no result: Kir21 block, KCNK9 inh, KCNQ1 act, hERG protect, KCNQ1 inh)
CC(=O)Nc1cc(C(F)(F)F)ccc1Oc1cccc(Br)c1	none
CC(NC(=O)COC(=O)C1(C)CC1(Cl)Cl)c1ccccc1 (centres undefined)	none (no result: Kir21 block, KCNK9 inh, KCNQ1 act, hERG protect, KCNQ1 inh)
O=C(Cc1ccc(NC2=NC3CS(=O)(=O)CC3S2)cc1)N1CCN(c2ccc(F)cc2)CC1 (centres undefined)	none
O=C(Nc1ccc(N2CCCC2)c(Cl)c1)c1ccc2c(c1)OCCO2	none
